In ChEMBL document CHEMBL1250442, “Inhibiting gene expression at transcription start sites in chromosomal DNA with antigene RNAs” (Nat Chem Biol, 2005):
The source made the active and inactive calls. The calls are words filed in the database; no cut-off is given here.

Experiments:
T47D [1] = assay: Inhibition of PR-A gene expression in human T47D cells at 25 nM by syber green assay in presence of 10 nM estradiol; format: functional, cell-based
T47D [2] = assay: Inhibition of PR-A gene expression in human T47D cells at 25 nM by syber green assay; format: functional
In short: (§1)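 T47D cells plated at 80,000/well without antibiotics two days before Oligofectamine transfection with agRNA duplex (25 or 100 nM final); medium changed at 24 h, harvest day 5 unless stated otherwise. TRIzol total RNA; PR mRNA by real-time PCR with SYBR Green: 50 °C 2 min, 95 °C 10 min, 40 cycles 95 °C 15 s/60 °C 1 min.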

T47D [3] = assay: Effect of DNA methylation at (+125) CpG site near PR-B transcription start site (-13) in human T47D cells by sodium bisulfite sequencing analysis; format: functional, cell-based
In short: (§2)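 T47D cells grown in RPMI-1640 with 10% FBS, 0.5% NEAA, insulin and P/S at 37 °C, 5% CO2. They were plated at 80,000 cells/well 2 days before lipid transfection with 25 nM or 100 nM duplex, with medium changed at 24 h. Cells were harvested 5 days post-transfection. 100 ng bisulfite-treated DNA was PCR-amplified, and products were TA-cloned. 5–15 colonies per plate were sequenced.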

T47D [4] = assay: Effect of DNA methylation at (+267) CpG site near PR-B transcription start site (-13) in human T47D cells by sodium bisulfite sequencing analysis; format: functional, cell-based; in short: as §2
T47D [5] = assay: Effect of DNA methylation at (-75) CpG site near PR-B transcription start site (-13) in human T47D cells by sodium bisulfite sequencing analysis; format: functional, cell-based
In short: (§3)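 T47D cells (RPMI-1640, 10% FBS, NEAA, insulin; 37 °C, 5% CO2) transfected with agRNA duplexes via Oligofectamine, medium changed at 24 h. Genomic DNA bisulphite-treated, regions around AR and hPR-B start sites PCR-amplified (HotStarTaq, 100 ng treated DNA), gel-purified, TOPO TA cloned; 5–15 colonies per plate miniprepped and sequenced.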

T47D [6] = assay: Effect of DNA methylation at (+20) CpG site near PR-B transcription start site (-13) in human T47D cells by sodium bisulfite sequencing analysis; format: functional, cell-based; in short: as §2
T47D [7] = assay: Effect of DNA methylation at (+319) CpG site near PR-B transcription start site (-13) in human T47D cells by sodium bisulfite sequencing analysis; format: functional, cell-based; in short: as §2
T47D [8] = assay: Inhibition of PR-B mRNA gene expression in human T47D cells at 100 nM by syber green assay; format: functional
In short: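 T47D cells in RPMI-1640 with 10% FBS, NEAA, insulin, 37 °C, 5% CO2. Plated two days before transfection without antibiotics. Oligofectamine-mediated duplex RNA transfection at 100 nM final, medium changed at 24 h, harvest five days post-transfection. Total RNA extracted with TRIzol. hPR mRNA quantified by SYBR Green qPCR: 50 °C 2 min, 95 °C 10 min, then 40 cycles of 95 °C 15 s / 60 °C 1 min.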

T47D [9] = assay: Inhibition of PR-B gene expression in human T47D cells at 25 nM by syber green assay; format: functional; in short: as §1
T47D [10] = assay: Effect of DNA methylation at (+362) CpG site near PR-B transcription start site (-13) in human T47D cells by sodium bisulfite sequencing analysis; format: functional, cell-based; in short: as §2
T47D [11] = assay: Effect of DNA methylation at (+41) CpG site near PR-B transcription start site (-13) in human T47D cells by sodium bisulfite sequencing analysis; format: functional, cell-based; in short: as §2
T47D [12] = assay: Effect of DNA methylation at (+225) CpG site near PR-B transcription start site (-13) in human T47D cells by sodium bisulfite sequencing analysis; format: functional, cell-based; in short: as §2
T47D [13] = assay: Effect of DNA methylation at (+149) CpG site near PR-B transcription start site (-13) in human T47D cells by sodium bisulfite sequencing analysis; format: functional, cell-based; in short: as §2
T47D [14] = assay: Effect of DNA methylation at (+337) CpG site near PR-B transcription start site (-13) in human T47D cells by sodium bisulfite sequencing analysis; format: functional, cell-based; in short: as §2
T47D [15] = assay: Effect of DNA methylation at (+166) CpG site near PR-B transcription start site (-13) in human T47D cells by sodium bisulfite sequencing analysis; format: functional, cell-based; in short: as §2
T47D [16] = assay: Inhibition of PR-B gene expression in human T47D cells at 25 nM by syber green assay in presence of 10 nM estradiol; format: functional, cell-based
T47D [17] = assay: Effect of DNA methylation at (+112) CpG site near PR-B transcription start site (-13) in human T47D cells by sodium bisulfite sequencing analysis; format: functional, cell-based; in short: as §2
T47D [18] = assay: Effect of DNA methylation at (+398) CpG site near PR-B transcription start site (-13) in human T47D cells by sodium bisulfite sequencing analysis; format: functional, cell-based; in short: as §2
T47D [19] = assay: Effect of DNA methylation at (+107) CpG site near PR-B transcription start site (-13) in human T47D cells by sodium bisulfite sequencing analysis; format: functional, cell-based; in short: as §2
T47D [20] = assay: Effect of DNA methylation at (-112) CpG site near PR-B transcription start site (-13) in human T47D cells by sodium bisulfite sequencing analysis; format: functional, cell-based; in short: as §3
T47D [21] = assay: Effect of DNA methylation at (+335) CpG site near PR-B transcription start site (-13) in human T47D cells by sodium bisulfite sequencing analysis; format: functional, cell-based; in short: as §2
T47D [22] = assay: Effect of DNA methylation at (+173) CpG site near PR-B transcription start site (-13) in human T47D cells by sodium bisulfite sequencing analysis; format: functional, cell-based; in short: as §2
T47D [23] = assay: Effect of DNA methylation at (+162) CpG site near PR-B transcription start site (-13) in human T47D cells by sodium bisulfite sequencing analysis; format: functional, cell-based; in short: as §2
T47D [24] = assay: Effect of DNA methylation at (+356) CpG site near PR-B transcription start site (-13) in human T47D cells by sodium bisulfite sequencing analysis; format: functional, cell-based; in short: as §2
T47D [25] = assay: Effect of DNA methylation at (-23) CpG site near PR-B transcription start site (-13) in human T47D cells by sodium bisulfite sequencing analysis; format: functional, cell-based; in short: as §3
T47D [26] = assay: Inhibition of PR-A mRNA gene expression in human T47D cells at 100 nM by syber green assay; format: functional; in short: as §1
T47D [27] = assay: Effect of DNA methylation at (+216) CpG site near PR-B transcription start site (-13) in human T47D cells by sodium bisulfite sequencing analysis; format: functional, cell-based; in short: as §2
T47D [28] = assay: Effect of DNA methylation at (-46) CpG site near PR-B transcription start site (-13) in human T47D cells by sodium bisulfite sequencing analysis; format: functional, cell-based; in short: as §3
T47D [29] = assay: Effect of DNA methylation at (+379) CpG site near PR-B transcription start site (-13) in human T47D cells by sodium bisulfite sequencing analysis; format: functional, cell-based; in short: as §2
T47D [30] = assay: Effect of DNA methylation at (+190) CpG site near PR-B transcription start site (-13) in human T47D cells by sodium bisulfite sequencing analysis; format: functional, cell-based; in short: as §2
T47D [31] = assay: Effect of DNA methylation at (+295) CpG site near PR-B transcription start site (-13) in human T47D cells by sodium bisulfite sequencing analysis; format: functional, cell-based; in short: as §2
T47D [32] = assay: Effect of DNA methylation at (+353) CpG site near PR-B transcription start site (-13) in human T47D cells by sodium bisulfite sequencing analysis; format: functional, cell-based; in short: as §2
T47D [33] = assay: Effect of DNA methylation at (+45) CpG site near PR-B transcription start site (-13) in human T47D cells by sodium bisulfite sequencing analysis; format: functional, cell-based; in short: as §3

## Cc1cn(CC(=O)N(CCNC(=O)CN(CCNC(=O)CN(CCNC(=O)CN(CCNC(=O)CN(CCNC(=O)CN(CCNC(=O)CN(CCNC(=O)CN(CCNC(=O)CN(CCNC(=O)CN(CCNC(=O)CN(CCNC(=O)CN(CCNC(=O)CN(CCNC(=O)CN(CCNC(=O)CN(CCNC(=O)CN(CCNC(=O)CN(CCNC(=O)CN(CCNC(=O)CN(CCNC(=O)CN(CCNC(=O)CN)C(=O)Cn2cnc3c(N)ncnc32)C(=O)Cn2cnc3c(N)ncnc32)C(=O)Cn2cnc3c(=O)[nH]c(N)nc32)C(=O)Cn2ccc(N)nc2=O)C(=O)Cn2ccc(=O)[nH]c2=O)C(=O)Cn2cnc3c(=O)[nH]c(N)nc32)C(=O)Cn2ccc(=O)[nH]c2=O)C(=O)Cn2ccc(N)nc2=O)C(=O)Cn2ccc(=O)[nH]c2=O)C(=O)Cn2cnc3c(=O)[nH]c(N)nc32)C(=O)Cn2cnc3c(=O)[nH]c(N)nc32)C(=O)Cn2ccc(N)nc2=O)C(=O)Cn2ccc(N)nc2=O)C(=O)Cn2cnc3c(N)ncnc32)C(=O)Cn2cnc3c(=O)[nH]c(N)nc32)C(=O)Cn2ccc(=O)[nH]c2=O)C(=O)Cn2ccc(N)nc2=O)C(=O)Cn2ccc(N)nc2=O)C(=O)Cn2cnc3c(N)ncnc32)CC(=O)NCCN(CC(=O)NCC(=O)O)C(=O)Cn2cc(C)c(=O)[nH]c2=O)c(=O)[nH]c1=O
T47D [1]
  inhibition: Active
T47D [2]
  inhibition at 0.025 µM: 72%
T47D [3]
  Activity: inactive
T47D [4]
  Activity: inactive
T47D [5]
  Activity: inactive
T47D [6]
  Activity: inactive
T47D [7]
  Activity: inactive
T47D [8]
  inhibition at 0.1 µM: 100%
T47D [9]
  inhibition at 0.025 µM: 80%
T47D [10]
  Activity: inactive
T47D [11]
  Activity: inactive
T47D [12]
  Activity: inactive
T47D [13]
  Activity: inactive
T47D [14]
  Activity: inactive
T47D [15]
  Activity: inactive
T47D [16]
  inhibition: Active
T47D [17]
  Activity: inactive
T47D [18]
  Activity: inactive
T47D [19]
  Activity: inactive
T47D [20]
  Activity: inactive
T47D [21]
  Activity: inactive
T47D [22]
  Activity: inactive
T47D [23]
  Activity: inactive
T47D [24]
  Activity: inactive
T47D [25]
  Activity: inactive
T47D [26]
  inhibition at 0.1 µM: 100%
T47D [27]
  Activity: inactive
T47D [28]
  Activity: inactive
T47D [29]
  Activity: inactive
T47D [30]
  Activity: inactive
T47D [31]
  Activity: inactive
T47D [32]
  Activity: inactive
T47D [33]
  Activity: inactive
